The array DNA melting data of Ke et al. (doi:10.1101/2024.01.08.574731)

Columns and labels:
[1] = folding enthalpy; higher = less favourable; fluorescence melt of hairpins on a sequencing array, two-state fit; conditions: sodium 0.088 M
Method in brief: (§1)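 Folding enthalpy and melting temperature were estimated with bootstrapped two-state fits and combined across four replicates by inverse-variance weighting, with fitted temperatures raised by 9.35 °C to match UV melts. The data were Cy3 fluorescence of library hairpins, with annealed Cy3 and quencher oligos, on a sequenced MiSeq flow cell in 50 mM Na-HEPES pH 8.0, 25 mM NaCl, imaged in 2.5 °C steps up to 60 °C and normalised to pre-quench Cy3 and control constructs.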

[2] = melting temperature; fluorescence melt of hairpins on a sequencing array, two-state fit, raised by 9.35 °C to match UV melts; conditions: sodium 0.088 M
Method in brief: as §1

| Sequence | folding enthalpy [1] [kcal/mol] | Tm [2] [°C] |
| --- | --- | --- |
| GCCGAACGAAAGTTAGGC (((.(((....))).))) | -36.2 | 60.9 |
| GCCAACACGAAAGTGGGC (((..(((....)))))) | -24.9 | 52.7 |
| GTCTTAGGAAACCAAGAC (((((.(....).))))) | -30.9 | 34.4 |
| GAGCGACGAAAGTCACTC (((.(((....))).))) | -25.9 | 52.2 |
| GTGCTACGAAAGTATCAC (((.(((....))).))) | -35.5 | 44.6 |
| GCACGAGAAATCGTGC ((((((....)))))) | -32 | 68.6 |
| GCACAGCGAAAGCAGGGC ((.(.((....)).).)) | -25.8 | 62.5 |
| GGGAGCGAAAGCTGGCCC ((((((....)))..))) | -14 | 39.8 |
| GAACCCGAAAGGGTATTC ((((((....)))..))) | -9.47 | 33.2 |
| GATCCGCTCCCGGATC ((((((....)))))) | -35.8 | 56.9 |
| GATCTTCGAAAGATC ((((((...)))))) | -21.4 | 39.9 |
| GTGGCCGGAAACGACCAC ((((.((....)).)))) | -40.3 | 56.5 |
| GATCCATTACTGGATC ((((((....)))))) | -29.9 | 51.1 |
| GCAAGCGAAAGCTGTGC ((((((....))).))) | -15.8 | 55.9 |
| GCCCTTGGAAACAGGGGC ((((.((....)).)))) | -41.4 | 54.4 |
| GACTTAACGAAAGTTGTC (((..(((....)))))) | -16.8 | 32.2 |
| GATCAACTCATTGATC ((((((....)))))) | -33.8 | 44.6 |
| GATCCAGAGGTGGATC ((((((....)))))) | -28.5 | 47.8 |
| GGAGGCGAAAGCCTATCC ((((((....)))..))) | -9.28 | 40.8 |
| GCCGGCGAAAGCCATGGC ((((((....)))..))) | -19.9 | 56.1 |
| GCTACTGGAAACGGTAGC (((((.(....).))))) | -37.5 | 50.2 |
| GACGCTGGAAACAGCGCC (.(((((....))))).) | -12.4 | 53 |
| GCGTAGCGAAAGCCATGC ((.(.((....)).).)) | -7.22 | 35.6 |

| Sequence | folding enthalpy [1] [kcal/mol] | Tm [2] [°C] |
| --- | --- | --- |
| GATCGTACGACGATC ((((((...)))))) | -37.2 | 54.5 |
| GATCTAGGCATAGATC ((((((....)))))) | -36.9 | 48.8 |
| GTATGCGAAAGCACTAC ((((((....))).))) | -13.2 | 37.3 |
| GCTAGCGAAAGCTCGAGC ((((((....)))..))) | -14.6 | 35.6 |
| GTGGCCGAAAGGCACAC ((((((....))).))) | -15.1 | 63.1 |
| GGCTCCGAAAGGAACGCC ((((((....)))..))) | -21 | 50.5 |
| GTTGGCGAAAGCCTCAAC ((((((....)))..))) | -10.6 | 29.9 |
| GGAGACGGAAACGTCCCC ((.((((....)))).)) | -20.1 | 49.2 |
| GCATCTGAAAAGATGC ((((((....)))))) | -32.6 | 64.7 |
| GCGAGGGTCGC ((((...)))) | -7.26 | 62 |
| GTCGGGGGAAACCCCGGC (.(((((....))))).) | -22 | 62.5 |
| CGCTCGGAAACGAGGCG ((((((....))).))) | -30.6 | 53.2 |
| GATCCTCGTTAGGATC ((((((....)))))) | -39.1 | 51.7 |
| GTCGACTCGAAAGAGGAC (((..(((....)))))) | -16.9 | 35.6 |
| CGTACGGAAACGTGACG ((((((....))).))) | -25.9 | 41.1 |
| GTGGATCGAAAGATACAC (((.(((....))).))) | -44.2 | 55.9 |
| GAAAGGCGAAAGCCCTTC (((.(((....))).))) | -13 | 38.8 |
| GGAGTCGAAAGACCATCC ((((((....)))..))) | -11.2 | 29.5 |
| CGATGTCGGAAACGATCG (((..(((....)))))) | -17.3 | 36.2 |
| GGGTTCCGAAAGGACCCC (((.(((....))).))) | -39.5 | 58.1 |
| GATCCATTAGTGGATC ((((((....)))))) | -36.8 | 53 |
| GATCAACGACTTGATC ((((((....)))))) | -32.3 | 40.7 |
| GATCCAAAGTTGGATC ((((((....)))))) | -35.2 | 49.8 |

| Sequence | folding enthalpy [1] [kcal/mol] | Tm [2] [°C] |
| --- | --- | --- |
| GATCATAGGATGATC ((((((...)))))) | -30.8 | 48.3 |
| GATCAAATATTGATC ((((((...)))))) | -32.8 | 40.2 |
| GTGCAGGGAAACTTGCAC (((((.(....).))))) | -40.7 | 52.5 |
| GCGCTGGGAAACCAGCAC (.(((((....))))).) | -11.9 | 50.4 |
| GCAACAGGAAACCGTTGC (((((.(....).))))) | -43.8 | 50.4 |
| GATCCAACTGTGGATC ((((((....)))))) | -32.6 | 49.1 |
| GTTTCGCGAAAGCGAAC (((.(((....)))))) | -10.4 | 53.9 |
| GTTGAAGGAAACTTCAAC (((((((....))))))) | -51.5 | 54.2 |
| GATCATGAACATGATC ((((((....)))))) | -41 | 54 |
| GATCCGTCCGCGGATC ((((((....)))))) | -36.7 | 61 |
| CGCGCGGAAACGCGAGCG ((((((....)))..))) | -12.1 | 60.7 |
| GTATACGAAAGTACTAC ((((((....))).))) | -13.1 | 27.6 |
| CGAACGGAAACGTATTCG ((((((....)))..))) | -17.7 | 29.1 |
| TATGGGAAACCATA (((((....))))) | -14.9 | 37.2 |
| GGATAAGCGAAAGCTTCC (((..(((....)))))) | -12.4 | 35.5 |
| GCGCTAGGAAACTAGCAC (.(((((....))))).) | -15.4 | 44 |
| GCGCCCGCGAAAGCGCGC (((..(((....)))))) | -16.2 | 58.5 |
| GATCGATAAATCGATC ((((((....)))))) | -39.9 | 52.3 |
| CGCGTTCGGAAACGAGCG (((..(((....)))))) | -19.6 | 48.5 |
| GGGCTCGGAAACGAGTCC ((.((((....)))).)) | -41 | 65.2 |
| GATCTATGCATAGATC ((((((....)))))) | -43.4 | 49.9 |
| GATCTGTCGTCAGATC ((((((....)))))) | -37.6 | 50.5 |
| GCGAATCGTCGC ((((....)))) | -18 | 47.7 |

| Sequence | folding enthalpy [1] [kcal/mol] | Tm [2] [°C] |
| --- | --- | --- |
| GCTGGGCGAAAGCCGGGC ((..(((....)))..)) | -19.3 | 55.6 |
| GTCCCAGGAAACTGAGAC (((.(((....))).))) | -28 | 39 |
| GATCACGAAAGTGGATC ((((((....))).))) | -18.2 | 46.9 |
| GCTTGAGGAAACTTAAGC ((((.((....)).)))) | -26.4 | 39.7 |
| GCCACCGGAAACGGTAGC ((.((((....)))).)) | -21.2 | 48.1 |
| GATCCACTACTGGATC ((((((....)))))) | -35.5 | 49.7 |
| GAAACTGGAAACAGTTTC (((((((....))))))) | -51.5 | 56.9 |
| GCCAGTCGAAAGACCGGC (((.(((....))).))) | -36.4 | 55.3 |
| GCCTCTGGAAACAGAGAC (.(((((....))))).) | -18.7 | 40.1 |
| GATTGCGGAAACGTGATC (((..((....))..))) | -30.6 | 40.7 |
| GGTTGGTCGAAAGACACC (((..(((....)))))) | -17.3 | 37 |
| GATCAACCTTTGATC ((((((...)))))) | -32.4 | 42 |
| GATCCAAGGTTGGATC ((((((....)))))) | -37.5 | 51.4 |
| GCTTCTGCGAAAGCAAGC (((..(((....)))))) | -9.99 | 38.3 |
| GATGTGCGAAAGCAATC (((.(((....)))))) | -11.3 | 38.2 |
| GCAAGGCGAAAGCCGTGC (((.(((....))).))) | -22.8 | 68 |
| GGGATCCCGAAAGGGCCC (((..(((....)))))) | -16.4 | 45 |
| GATCCACCGTTGGATC ((((((....)))))) | -36.5 | 49.7 |
| GCGGATCGAAAGATGCGC (((.(((....))).))) | -38.6 | 66.3 |
| GAACTAGGAAACTAGTCC (.(((((....))))).) | -20.4 | 29.7 |
| GTACCAGGAAACCAGTAC ((((..(....)..)))) | -11.4 | 24.9 |
| GGTATCCGAAAGGAAACC (((.(((....))).))) | -31.9 | 48.8 |
| GGCTAGGGAAACCTGGCC (((.(((....))).))) | -44.8 | 55.5 |
